Laboratory results reported in ChEMBL document CHEMBL3271939, “Studies of antitumor agents. 1. Resolution of racemic 1-(tetrahydro-2-furanyl)-k-fluorouracil into the R and S isomers and examination of the biological activities of the isomers” (J Med Chem, 1977).
≈ marks a conversion by molar mass, not a printed value.

How the values were obtained:
Staphylococcus aureus = test: Antibacterial activity against Staphylococcus aureus ATCC 6538P assessed as growth inhibition after 24 hrs by plate dilution method; type: functional
In short: (§1)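 MIC determined by standard plate dilution in defined medium […], plates incubated 37 °C for 24 h.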

Brevundimonas diminuta = test: Antibacterial activity against Pseudomonas diminuta IAM 1513 assessed as growth inhibition after 24 hrs by plate dilution method; type: functional; details: IAM 1513, 24 h; in short: as §1
[1] = Drug metabolism in mouse liver microsomes assessed as fluorouracil release by measuring antibacterial activity against Staphylococcus aureus 209P at 200 ug after 4 hrs by thin layer cup method in presence of NADPH; type: ADME
In short: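 Mouse liver microsomes in 10 mM phosphate buffer pH 7.4, 1.15% KCl (25% homogenate equivalent); 0.8 mL suspension, 0.1 mL of 50 mM NADPH stock, 200 µg isomer, made to 1 mL; 37 °C, 4 h. After CHCl3 extraction of unchanged substrate, FU in neutralized aqueous phase bioassayed against S. aureus 209P by thin-layer-cup method.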

[2] = Antitumor activity against rat AH-130 cells allografted in Donryu rat assessed as tumor weight at 90 mg/kg, ip administered daily for 7 days starting 24 hrs after tumor inoculation measured on 10th day post-tumor inoculation (reference value: 4.73 +/- 1.19 gms); type: functional; details: route intraperitoneal
In short: (§2)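 Male Donryu rats (120 ± 5 g) inoculated s.c. in inguinal region with 5×10^6 AH-130 carcinoma or Yoshida sarcoma cells per rat; drug 90 mg/kg i.p. daily for 7 days starting 24 h later; six animals per group. Body weight and tumor weight measured on day 10 after inoculation; tumor weight compared with untreated control group to give % inhibition.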

Escherichia coli = test: Antibacterial activity against Escherichia coli NIHJ assessed as growth inhibition after 24 hrs by plate dilution method; type: functional; in short: as §1
YOSHIDA [3] = test: Antitumor activity against rat Yoshida cells allografted in Donryu rat assessed as inhibition of tumor growth at 90 mg/kg, ip administered daily for 7 days starting 24 hrs after tumor inoculation measured on 10th day post-tumor inoculation; type: functional; details: route intraperitoneal, read-out: TGI; in short: as §2
Micrococcus flavus = test: Antibacterial activity against Micrococcus flavus ATCC 10240 assessed as growth inhibition after 24 hrs by plate dilution method; type: functional; details: ATCC 10240, 24 h; in short: as §1
Bacillus subtilis = test: Antibacterial activity against Bacillus subtilis ATCC 6633 assessed as growth inhibition after 24 hrs by plate dilution method; type: functional; details: ATCC 6633, 24 h; in short: as §1
YOSHIDA [4] = test: Antitumor activity against rat Yoshida cells allografted in Donryu rat assessed as tumor weight at 90 mg/kg, ip administered daily for 7 days starting 24 hrs after tumor inoculation measured on 10th day post-tumor inoculation (reference value: 3.65 +/- 0.60 gms); type: functional; details: route intraperitoneal; in short: as §2
[5] = Drug metabolism in mouse liver microsomes assessed as fluorouracil release by measuring antibacterial activity against Staphylococcus aureus 209P at 200 ug after 4 hrs by thin layer cup method; type: ADME
In short: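 Mouse liver microsome fraction suspended in 10 mM phosphate buffer pH 7.4 with 1.15% KCl (equivalent to 25% homogenate); 0.8 mL suspension plus 200 µg isomer in 1 mL, no NADPH, 37 °C for 4 h. Unchanged substrate removed by CHCl3 extraction; released FU in neutralized aqueous layer quantified by antibacterial activity against S. aureus 209P, thin-layer-cup method.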

[6] = Antitumor activity against rat AH-130 cells allografted in Donryu rat assessed as inhibition of tumor growth at 90 mg/kg, ip administered daily for 7 days starting 24 hrs after tumor inoculation measured on 10th day post-tumor inoculation; type: functional; details: route intraperitoneal, read-out: TGI; in short: as §2
Klebsiella pneumoniae = test: Antibacterial activity against Klebsiella pneumoniae ATCC 10031 assessed as growth inhibition after 24 hrs by plate dilution method; type: functional; details: ATCC 10031, 24 h; in short: as §1
Proteus vulgaris = test: Antibacterial activity against Proteus vulgaris IFO 3045 assessed as growth inhibition after 24 hrs by plate dilution method; type: functional; details: IFO 3045, 24 h; in short: as §1
Rattus norvegicus [7] = test: Toxicity in Donryu rat allografted with rat Yoshida cells assessed as body weight at 90 mg/kg, ip administered daily for 7 days starting 24 hrs after tumor inoculation measured on 10th day post-tumor inoculation (reference value: 53 gms); type: organism-based; set-up: dose 90 mg/kg, route intraperitoneal; details: in vivo; in short: as §2
Rattus norvegicus [8] = test: Toxicity in Donryu rat allografted with rat AH-130 cells assessed as body weight at 90 mg/kg, ip administered daily for 7 days starting 24 hrs after tumor inoculation measured on 10th day post-tumor inoculation (reference value: 64.1 gms); type: organism-based; set-up: dose 90 mg/kg, route intraperitoneal; details: in vivo; in short: as §2
Micrococcus luteus = test: Antibacterial activity against Sarcina lutea ATCC 9341 assessed as growth inhibition after 24 hrs by plate dilution method; type: functional; details: ATCC 9341, 24 h; in short: as §1

Row | SMILES | MIC (Staphylococcus aureus) [µM] | MIC (Brevundimonas diminuta) [µM] | Drug metabolism [1] [µg/mL] | Activity [2] [g] | MIC (Escherichia coli) [µM] | inhibition in vivo at 90 mg/kg (YOSHIDA [3]) [%] | MIC (Micrococcus flavus) [µM] | MIC (Bacillus subtilis) [µM] | Activity (YOSHIDA [4]) [g] | Drug metabolism [5] [µg/mL] | inhibition in vivo at 90 mg/kg [6] [%] | MIC (Klebsiella pneumoniae) [µM] | MIC (Proteus vulgaris) [µM] | Activity (Rattus norvegicus [7]) [g] | Activity (Rattus norvegicus [8]) [g] | MIC (Micrococcus luteus) [µM]
1 | O=c1[nH]c(=O)n([C@@H]2CCCO2)cc1F | 12 (≈ 2.4 µg/mL) | > 1000 | 13.16 | 1.33 | > 1000 | 40.6 | 375 (≈ 75.1 µg/mL) | > 1000 | 2.17 | 0.72 | 71.9 | > 1000 | > 1000 | 39.3 | 33 | 12 (≈ 2.4 µg/mL)
2 | O=c1[nH]c(=O)n([C@H]2CCCO2)cc1F | 12 (≈ 2.4 µg/mL) | > 1000 | 10.32 | 1.82 | > 1000 | 33.7 | 750 (≈ 150 µg/mL) | 780 (≈ 156 µg/mL) | 2.42 | 0.51 | 61.5 | > 1000 | > 1000 | 42 | 40.2 | 6 (≈ 1.2 µg/mL)
3 | O=c1[nH]cc(F)c(=O)[nH]1 [FLUOROURACIL] | 0.0723 (≈ 0.0094 µg/mL) | > 1000 | – | – | 18.6 (≈ 2.42 µg/mL) | – | 0.00425 (≈ 0.000553 µg/mL) | 4.62 (≈ 0.601 µg/mL) | – | – | – | 601 (≈ 78.2 µg/mL) | 18.5 (≈ 2.41 µg/mL) | – | – | 0.0723 (≈ 0.0094 µg/mL)
4 | O=c1[nH]c(=O)n(C2CCCO2)cc1F (racemic) [TEGAFUR] | 12 (≈ 2.4 µg/mL) | > 1000 | – | 2.3 | > 1000 | 38.9 | 750 (≈ 150 µg/mL) | 780 (≈ 156 µg/mL) | 2.23 | – | 51.4 | > 1000 | > 1000 | 33.2 | 33 | 12 (≈ 2.4 µg/mL)
